Data published in ChEMBL document CHEMBL5226313, “Discovery of an Orally Efficacious MYC Inhibitor for Liver Cancer Using a GNMT-Based High-Throughput Screening System and Structure-Activity Relationship Analysis” (J Med Chem, 2021).
The source made the active and inactive calls. The rule behind the calls is not given here.

How the values were obtained:
[1] = biological target: T1, Glycine N-methyltransferase (Homo sapiens) (UniProt Q14749); test: Induction of GNMT in human H7GPL cells assessed as fold increase in promoter-driven luciferase reporter expression at 10 uM measured after 24 hrs by luminescence assay relative to control; assay type: cell-based; conditions: filed as activator
T1 sequence (whole entry): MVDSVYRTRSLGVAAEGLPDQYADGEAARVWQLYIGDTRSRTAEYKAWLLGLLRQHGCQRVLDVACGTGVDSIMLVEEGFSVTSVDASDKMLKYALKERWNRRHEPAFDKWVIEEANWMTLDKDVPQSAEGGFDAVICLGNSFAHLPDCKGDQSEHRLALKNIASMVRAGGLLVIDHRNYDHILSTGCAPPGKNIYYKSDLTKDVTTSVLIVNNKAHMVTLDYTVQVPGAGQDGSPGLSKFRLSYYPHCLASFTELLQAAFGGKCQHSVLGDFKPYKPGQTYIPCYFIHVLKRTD

[2] = biological target: T1, Glycine N-methyltransferase (Homo sapiens); test: Induction of GNMT in human H7GPL cells assessed as fold increase in promoter-driven luciferase reporter expression at 2.5 uM measured after 24 hrs by luminescence assay relative to control; assay type: cell-based; conditions: filed as activator
Procedure, shortened: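 H7GPL cells (Huh7 carrying a stable lentiviral GNMT promoter–luciferase reporter, kept in 1 μg/mL puromycin) treated with compound for 24 h, then luciferase measured. Luciferase activity normalised to cell viability and expressed as fold over solvent control; means ± SD, n = 3.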

[3] = Cytotoxicity against human H7GPL cells at 10 uM measured after 72 hrs by MTS assay; assay type: toxicity, cell-based
Procedure, shortened: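 H7GPL-1 cells seeded at 3 × 10³ per well overnight, then exposed to 10 μM compound for 72 h. Medium replaced with MTS/PMS reagent (20:1) and incubated 1.5 h at 37 °C in 5% CO2; absorbance read at 490 nm. Viability expressed relative to control, where 100% means no cytotoxicity.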

[4] = biological target: T1, Glycine N-methyltransferase (Homo sapiens); test: Induction of GNMT in human H7GPL cells assessed as fold increase in promoter-driven luciferase reporter expression measured after 24 hrs by luminescence assay relative to control; assay type: cell-based; conditions: filed as activator, dose 0.15-10 µM
Huh-7 [5] = test: Induction of GNMT mRNA expression in human Huh-7 cells at 2.5 uM measured after 24 hrs by qRT-PCR analysis; assay type: functional, cell-based
Procedure, shortened: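 Huh7 cells exposed to 2.5 μM for 24 h, then RNA harvested. GNMT mRNA quantified by qRT-PCR, normalised to an internal control and expressed as fold over solvent control; means ± SD, n = 3.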

Huh-7 [6] = test: Induction of GNMT protein expression in human Huh-7 cells at 2.5 uM measured after 24 hrs; assay type: functional, cell-based
Huh-7 [7] = test: Antitumor activity against human Huh-7 cells xenografted in mouse tumor model assessed as inhibition of tumor growth at 25 to 300 mg/kg, po treated for 30 days; assay type: functional, organism-based; conditions: dose 25-300 mg/kg, time 30.0 day
Procedure, shortened: (§1)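 Female Balb/c nude mice, 5–6 weeks old, injected subcutaneously in the right flank with 1 × 10⁶ Huh7 cells. Once tumors were palpable, animals were randomised and dosed orally every day for 30 days at 25, 100 or 300 mpk, or vehicle; sorafenib 25 mpk as reference group. Tumors measured by caliper throughout; body weight recorded during treatment.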

[8] = Toxicity in mouse xenografted with human Huh-7 cells assessed as body weight at 25 to 300 mg/kg, po treated for 30 days; assay type: organism-based; conditions: in vivo, 720 h, dose 25-300 mg/kg, time 30 day; procedure, shortened: as §1
Huh-7 [9] = test: Antiproliferative activity against human Huh-7 cells assessed as inhibition of cell growth incubated for 72 hrs by Alamar blue assay; assay type: functional, cell-based; conditions: dose 0.3-80 µM
Procedure, shortened: (§2)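 Cells seeded in 96-well plates and exposed to a range of drug concentrations for 72 h; Alamar Blue added for a further 4 h. Viable cells expressed as percentage of solvent-treated control; means ± SD, n = 3. Cells kept in DMEM with 10% FBS, 2 mM L-glutamine, 0.1 mM non-essential amino acids and antibiotics at 37 °C in humidified CO2.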

Hep 3B2 = test: Antiproliferative activity against human Hep3B cells assessed as inhibition of cell growth incubated for 72 hrs by Alamar blue assay; assay type: functional, cell-based; conditions: dose 0.3-80 µM; procedure, shortened: as §2
HepG2 [10] = test: Antiproliferative activity against human HepG2 cells assessed as inhibition of cell growth incubated for 72 hrs by Alamar blue assay; assay type: functional, cell-based; conditions: dose 0.3-80 µM; procedure, shortened: as §2
HepG2 [11] = test: Inhibition of colony formation in human HepG2 cells after 10 days by crystal violet staining based assay; assay type: functional, cell-based; conditions: dose 0.6-10 µM, time 10.0 day
Procedure, shortened: (§3)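 Cells seeded at 1 × 10⁴ per well overnight in six-well plates, then exposed to the specified drug concentrations for 10 days at 37 °C in 5% CO2. Surviving colonies stained with crystal violet and counted; means ± SD, n = 3.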

Huh-7 [12] = test: Inhibition of colony formation in human Huh-7 cells after 10 days by crystal violet staining based assay; assay type: functional, cell-based; conditions: dose 0.6-10 µM, time 10.0 day; procedure, shortened: as §3
Huh-7 [13] = test: Antitumor activity against human Huh-7 cells xenografted in mouse tumor model assessed as reduction in tumor volume at 10 to 25 mg/kg, po treated for 30 days; assay type: functional, organism-based; conditions: dose 10-25 mg/kg, time 30.0 day
Procedure, shortened: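 Huh7 xenografts (1 × 10⁶ cells s.c., right flank) in female Balb/c nude mice aged 5–6 weeks. After tumors became palpable, mice were randomised and dosed orally every day at 10 or 25 mpk, or solvent; sorafenib 25 mpk as comparator. Caliper monitoring of tumor growth over about 4 weeks; mean ± SE, n = 6.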

[14] = Toxicity in NOD-SCID mouse assessed as survival at 10 to 25 mg/kg, po treated for 30 days; assay type: organism-based; conditions: in vivo, 720 h, dose 10-25 mg/kg, time 30 day
Procedure, shortened: (§4)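 Huh7 cells (1 × 10⁶) were injected subcutaneously into the right flank of five- to six-week-old female mice. Once tumours were palpable, mice were randomised and dosed orally every day for 30 days at 10 or 25 mpk, with vehicle and sorafenib (25 mpk) groups alongside. Survival, body weight, liver function tests and organ morphology were monitored during treatment.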

[15] = Toxicity in NOD-SCID mouse assessed as body weight at 10 to 25 mg/kg, po treated for 30 days; assay type: organism-based; conditions: in vivo, 720 h, dose 10-25 mg/kg, time 30 day; procedure, shortened: as §4
[16] = Toxicity in NOD-SCID mouse assessed as liver function at 10 to 25 mg/kg, po treated for 30 days; assay type: organism-based; conditions: in vivo, 720 h, dose 10-25 mg/kg, time 30 day; procedure, shortened: as §4
[17] = Toxicity in NOD-SCID mouse assessed as organ morphology at 10 to 25 mg/kg, po treated for 30 days; assay type: organism-based; conditions: in vivo, 720 h, dose 10-25 mg/kg, time 30 day; procedure, shortened: as §4
Huh-7 [18] = test: Effect on HDAC1 protein expression in human Huh-7 cells at 0.6 to 10 uM incubated for 24 hrs by immunoblot analysis; assay type: functional, cell-based; conditions: dose 0.6-10 µM
Procedure, shortened: (§5)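 Huh7 or HepG2 cells exposed to the indicated concentrations for 24 h. Lysates prepared in RIPA buffer with phosphatase inhibitors (10 mM Na3VO4, 1 mM NaF, 5 mM NaPPi) and protease inhibitor cocktail; protein quantified by Bio-Rad assay. HDAC1 and HDAC2 detected by immunoblot, with GAPDH as loading control.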

Huh-7 [19] = test: Effect on HDAC2 protein expression in human Huh-7 cells at 0.6 to 10 uM incubated for 24 hrs by immunoblot analysis; assay type: functional, cell-based; conditions: dose 0.6-10 µM; procedure, shortened: as §5
HepG2 [20] = test: Effect on HDAC1 protein expression in human HepG2 cells at 0.6 to 10 uM incubated for 24 hrs by immunoblot analysis; assay type: functional, cell-based; conditions: dose 0.6-10 µM; procedure, shortened: as §5
HepG2 [21] = test: Effect on HDAC2 protein expression in human HepG2 cells at 0.6 to 10 uM incubated for 24 hrs by immunoblot analysis; assay type: functional, cell-based; conditions: dose 0.6-10 µM; procedure, shortened: as §5
HepG2 [22] = test: Inhibition of MYC mRNA expression in human HepG2 cells at 0.6 to 10 uM incubated for 24 hrs by immunoblot analysis; assay type: functional, cell-based; conditions: dose 0.6-10 µM, in the assay text read “qRT-PCR analysis” for “immunoblot analysis”
Procedure, shortened: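 Huh7 or HepG2 cells treated with the indicated concentrations for 24 h. Myc mRNA measured by qRT-PCR and expressed as fold over solvent control; means ± SD, n = 3.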

Huh-7 [23] = test: Reduction in MYC protein expression in tumor of mouse xenografted with human Huh-7 cells at 10 to 25 mg/kg, po treated for 30 days; assay type: functional, organism-based; conditions: dose 10-25 mg/kg, time 30.0 day
Procedure, shortened: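 Tumors taken from Huh7 xenografted nude mice dosed orally every day at 10 or 25 mpk. Tumor lysates prepared in RIPA buffer containing phosphatase and protease inhibitors. MYC and GNMT detected by immunoblot with β-actin as loading control; n = 6 mice per group.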

Huh-7 [24] = test: Increase in p21 expression in human Huh-7 cells at 0.6 to 10 uM incubated for 24 hrs by qRT-PCR analysis; conditions: dose 0.6-10 µM
[25] = Drug uptake in NOD-SCID mouse assessed as compound level in liver tissue at 25 mg/kg, po treated for 30 days; conditions: in vivo, 720 h

fold change (FC) [1] | fold change (FC) [2] | Compound | other results
11 | 0.93 | C/C(=N\NC(=O)c1ccccc1N)c1ccccn1 | 
9.79 | 0.38 | C/C(=N\NC(=O)c1ccccc1O)c1ccccn1 | 
1.36 | 0.12 | O=C(N/N=C/c1cccs1)c1cc2ccccc2cc1O | 
1.5 | 4.88 | C/C(=N\NC(=O)c1ccc(O)cc1O)c1ccccn1 | 
 |  | c1ccc(-n2ncc3c(N4CCC5(CC4)OCCO5)ncnc32)cc1 | Activity [3]: Non-Toxic
1.56 | 1.19 | O=C(N/N=C/c1ccc[nH]1)c1cc2ccccc2cc1O | 
1.42 | 1.24 | C/C(=N\NC(=O)c1cc2ccccc2cc1O)c1cccs1 | 
1.37 | 1.16 | C/C(=N\NC(=O)c1cc2ccccc2cc1O)c1ccccc1 | 
5.94 | 7.56 | O=C(NN=C(c1ccccn1)c1ccccn1)c1cc2ccccc2cc1O | 
1.31 | 1.72 | COc1ccccc1C(=O)N/N=C(\C)c1ccccn1 | 
 |  | Cc1ccc(COc2ccc3ccc(=O)oc3c2)cc1 | Activity [3]: Non-Toxic
 |  | c1ccc(OCc2nc3ccccc3s2)cc1 [2-(PHENOXYMETHYL)BENZOTHIAZOLE] | Activity [3]: Non-Toxic
6.96 | 0.59 | C/C(=N\NC(=O)c1ccccc1)c1ccccn1 | 
1.18 | 1.42 | C/C(=N\NC(=O)c1cc2ccccc2cc1O)c1ccco1 | 
1.04 | 1.22 | O=C(N/N=C/c1ccco1)c1cc2ccccc2cc1O | 
 | 6.7 | C/C(=N\NC(=O)c1cc2ccccc2cc1O)c1ccccn1 | Activity [3]: Non-Toxic; Activity [4]: Dose-Dependent Effect; Activity (Huh-7 [5]): Active; Activity (Huh-7 [6]): Active; inhibition (Huh-7 [7]): Active; Activity [8]: Non-Toxic
1.01 | 1.11 | O=C(N/N=C/c1ccc2ccccc2n1)c1cc2ccccc2cc1O | 
1.09 | 1.79 | O=C(N/N=C/c1ccccn1)c1cc2ccccc2cc1O | 
1.15 | 1.33 | C/C(=N\NC(=O)c1cc2ccccc2cc1O)c1cccnc1 | 
0.88 | 1.4 | O=C(N/N=C/c1ccccn1)c1ccccc1O | 
0.99 | 3.31 | C/C(=N\NC(=O)c1cc2ccccc2cc1O)c1ccc2ccccc2n1 | 
0.9 | 1.2 | COc1ccc(/C(C)=N/NC(=O)c2cc3ccccc3cc2O)cc1 | 
1.04 | 1.22 | C/C(=N\NC(=O)c1cc2ccccc2cc1O)c1ccc[nH]1 | 
11 | 0.61 | C/C(=N\NC(=O)c1c(O)cccc1O)c1ccccn1 | 
0.9 | 1.01 | C/C(=N\NC(=O)c1cc2ccccc2cc1O)c1ccc([N+](=O)[O-])cc1 | 
6.66 | 13.3 | C/C(=N\NC(=O)c1cccc(O)c1)c1ccccn1 | 
1.14 | 4.7 | O=C(NN=C(c1ccccn1)c1ccccn1)c1ccc(O)cc1O | 
5.86 | 4.55 | O=C(NN=C(c1ccccn1)c1ccccn1)c1ccccc1O | 

Compound | fold change (FC) [1] | fold change (FC) [2] | other results
C/C(=N\NC(=O)c1cccnc1N)c1ccccn1 | 8.26 | 11.1 | Activity (Huh-7 [9]): Dose-Dependent Effect; Activity (Hep 3B2): Dose-Dependent Effect; Activity (HepG2 [10]): Dose-Dependent Effect; inhibition (HepG2 [11]): Dose-Dependent Effect; inhibition (Huh-7 [12]): Dose-Dependent Effect; inhibition (Huh-7 [13]): Active; Activity [14]: Non-Toxic; Activity [15]: Non-Toxic; Activity [16]: Non-Toxic; Activity [17]: Non-Toxic; Activity (Huh-7 [18]): inactive; Activity (Huh-7 [19]): inactive; Activity (HepG2 [20]): inactive; Activity (HepG2 [21]): inactive; inhibition (HepG2 [22]): Active; Activity (Huh-7 [23]): Active; Activity (Huh-7 [24]): Active; Drug uptake [25]: Active
